Reference: ChEMBL document CHEMBL1138851, “Synthesis, antifungal activity, and structure-activity relationships of coruscanone A analogues” (J Med Chem, 2006)
Converted amounts (≈) assume the structure as drawn.

Experiments:
Candida albicans [1] = experiment: Antifungal activity against Candida albicans ATCC 90028; assay type: functional, organism-based
Procedure, shortened: (§1)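 Broth microdilution; samples serially diluted in 20% DMSO/saline, duplicate wells. Inoculum 1.0 × 10⁴ CFU/ml in RPMI 1640/2% dextrose/0.03% glutamine/MOPS, pH 6.0. Incubated 37 °C, 18–24 h; OD630 read before and after incubation. IC50 from percent growth vs concentration; MIC as lowest concentration with no detectable growth; MFC as no growth on agar after plating 5 μl from clear wells.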

Cryptococcus neoformans = experiment: Antifungal activity against Cryptococcus neoformans ATCC 90113; assay type: functional, organism-based
Procedure, shortened: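 Serial dilutions in 20% DMSO/saline, tested in duplicate. Inoculum 1.0 × 10⁵ CFU/ml in Sabouraud dextrose broth. Incubated 30 °C, 72 h; OD630 read before and after incubation. IC50 from percent growth vs concentration; MIC as lowest concentration with no detectable growth; MFC as no growth on agar after plating 5 μl from clear wells.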

Aspergillus fumigatus = experiment: Antifungal activity against Aspergillus fumigatus ATCC 90906; assay type: functional, organism-based
Candida albicans [2] = experiment: Antifungal activity against fluconazole-susceptible Candida albicans; assay type: functional, organism-based
Procedure, shortened: as §1, with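 “wells.” for “wells. Inoculum 1.0 × 10⁴ CFU/ml in RPMI 1640/2% dextrose/0.03% glutamine/MOPS, pH 6.0.”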

LLC-PK1 = experiment: Cytotoxicity against LLC-PK1 cells by neutral red method; assay type: cell-based; settings: Sus scrofa
Procedure, shortened: (§2)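 Neutral red assay on ATCC-sourced Vero (African green monkey kidney […]) and LLC-PK1 (pig kidney epithelial) cells. Top test concentration 10 μg/mL. Values are means of three independent experiments.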

Candida albicans [3] = experiment: Antifungal activity against fluconazole-resistant Candida albicans; assay type: functional, organism-based
Procedure, shortened: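 Broth microdilution (NCCLS-based) against patient isolate #17 (last isolate during fluconazole therapy, azole-resistant); samples serially diluted in 20% DMSO/saline, tested in duplicate. Inoculum 1.0 × 10⁴ CFU/ml in RPMI 1640/2% dextrose/0.03% glutamine/MOPS pH 6.0; 37 °C, 18–24 h; OD630 read before and after. IC50 from % growth versus concentration; MIC = no detectable growth; MFC by subculture onto agar. Means of three independent experiments.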

Vero = experiment: Cytotoxicity against Vero cells by neutral red method; assay type: cell-based; settings: Chlorocebus sabaeus; procedure, shortened: as §2

| SMILES | IC50 (Candida albicans [1]) [mg/L] | IC50 (Cryptococcus neoformans) [mg/L] | IC50 (Aspergillus fumigatus) [mg/L] | MFC (Candida albicans [1]) [mg/L] | MIC (Candida albicans [1]) [mg/L] | IC50 (Candida albicans [2]) [mg/L] | MFC (Candida albicans [2]) [mg/L] | MIC (Candida albicans [2]) [mg/L] | IC50 (LLC-PK1) [mg/L] | IC50 (Candida albicans [3]) [mg/L] | MFC (Cryptococcus neoformans) [mg/L] | MIC (Cryptococcus neoformans) [mg/L] | MFC (Aspergillus fumigatus) [mg/L] | MIC (Aspergillus fumigatus) [mg/L] | IC50 (Vero) [mg/L] | MFC (Candida albicans [3]) [mg/L] | MIC (Candida albicans [3]) [mg/L] |
| --- | --- | --- | --- | --- | --- | --- | --- | --- | --- | --- | --- | --- | --- | --- | --- | --- | --- |
| COC(/C=C/c1ccccc1)=C1C(=O)C(C)=C(C)C1=O | > 20 | > 20 | > 20 |  |  |  |  |  |  |  |  |  |  |  |  |  |  |
| CC(=O)OC(/C=C/c1ccccc1)=C1C(=O)C(C)=C(C)C1=O | > 20 | > 20 | > 20 |  |  |  |  |  |  |  |  |  |  |  |  |  |  |
| CO/C(=C1\C(=O)C=C(C)C1=O)c1ccccc1 | 10.6 (≈ 46.4 µM) | > 20 | > 20 | > 20 | > 20 | 7.88 (≈ 34.5 µM) | > 20 | > 20 | > 10 | 6.04 (≈ 26.5 µM) | > 20 | > 20 | > 20 | > 20 | > 10 |  |  |
| COC(/C=C/c1ccccc1)=C1\C(=O)C=C(C)C1=O [CORUSCANONE A] | 0.8 (≈ 3.15 µM) | 2.04 (≈ 8.02 µM) | 19 (≈ 74.7 µM) | 2.08 (≈ 8.18 µM) | 2.08 (≈ 8.18 µM) | 0.47 (≈ 1.85 µM) | 1.25 (≈ 4.92 µM) | 1.25 (≈ 4.92 µM) | 3.4 (≈ 13.4 µM) | 0.68 (≈ 2.67 µM) | 8.33 (≈ 32.8 µM) | 8.33 (≈ 32.8 µM) | > 20 | > 20 | 4.9 (≈ 19.3 µM) | 2.08 (≈ 8.18 µM) | 2.08 (≈ 8.18 µM) |
| CC1=C(C)C(=O)C(=C(O)/C=C/c2ccccc2)C1=O | > 20 | > 20 | > 20 |  |  |  |  |  |  |  |  |  |  |  |  |  |  |
| CC1=CC(=O)/C(=C(O)/C=C/c2ccc(Cl)cc2)C1=O | 13 (≈ 47.3 µM) | > 20 | > 20 | > 20 | > 20 | 10 (≈ 36.4 µM) | > 20 | > 20 | 6 (≈ 21.8 µM) | 13 (≈ 47.3 µM) | > 20 | > 20 | > 20 | > 20 | > 10 |  |  |
| CC1=CC(=O)/C(=C(\O)c2ccccc2)C1=O | > 20 | > 20 | > 20 |  |  |  |  |  |  |  |  |  |  |  |  |  |  |
| O=C1C=C(c2ccccc2)C(=O)/C1=C(O)\C=C\c1ccccc1 | > 20 | > 20 | > 20 |  |  |  |  |  |  |  |  |  |  |  |  |  |  |
| COC(/C=C/c1ccccc1)=C1\C(=O)C=C(c2ccccc2)C1=O | > 20 | > 20 | > 20 | > 20 | > 20 | 20 (≈ 63.2 µM) | > 20 | > 20 | 5.1 (≈ 16.1 µM) | 18 (≈ 56.9 µM) | > 20 | > 20 | > 20 | > 20 | > 10 |  |  |
| OC(Cn1cncn1)(Cn1cncn1)c1ccc(F)cc1F [FLUCONAZOLE] | 0.22 (≈ 0.718 µM) | 5.65 (≈ 18.4 µM) | > 200 | > 200 | 0.45 (≈ 1.47 µM) | 0.24 (≈ 0.784 µM) | > 200 | 0.45 (≈ 1.47 µM) | > 10 | 118 (≈ 385 µM) | > 200 | 37 (≈ 121 µM) | > 200 | > 200 | > 10 | > 200 | > 200 |
| CC1=CC(=O)/C(=C(O)/C=C/c2cccs2)C1=O | > 20 | > 20 | > 20 |  |  |  |  |  |  |  |  |  |  |  |  |  |  |
| CC1=CC(=O)/C(=C(O)/C=C/c2ccccc2)C1=O | > 20 | > 20 | > 20 |  |  |  |  |  |  |  |  |  |  |  |  |  |  |
| COC(/C=C/c1ccc(O)cc1)=C1\C(=O)C=C(C)C1=O | 3.3 (≈ 12.2 µM) | 6.95 (≈ 25.7 µM) | > 20 | 10 (≈ 37 µM) | 10 (≈ 37 µM) | 1.86 (≈ 6.88 µM) | 13 (≈ 48.1 µM) | 5 (≈ 18.5 µM) | 3.4 (≈ 12.6 µM) | 5.35 (≈ 19.8 µM) | > 20 | > 20 | > 20 | > 20 | 3.7 (≈ 13.7 µM) | 20 (≈ 74 µM) | 20 (≈ 74 µM) |
| CC1=C(C)C(=O)C(=C(/C=C/c2ccccc2)OC(=O)c2ccccc2)C1=O | > 20 | > 20 | > 20 |  |  |  |  |  |  |  |  |  |  |  |  |  |  |
| CCOC(/C=C/c1ccccc1)=C1C(=O)C(C)=C(C)C1=O | > 20 | > 20 | > 20 |  |  |  |  |  |  |  |  |  |  |  |  |  |  |
| C[C@@H]1[C@H](O)[C@@H](C)/C=C/C=C/C=C/C=C/C=C/C=C/C=C/[C@H](O[C@@H]2O[C@H](C)[C@@H](O)[C@H](N)[C@@H]2O)C[C@@H]2O[C@](O)(C[C@@H](O)C[C@@H](O)[C@H](O)CC[C@@H](O)C[C@@H](O)CC(=O)O[C@H]1C)C[C@H](O)[C@H]2C(=O)O [AMPHOTERICIN B] | 0.15 (≈ 0.162 µM) | 0.41 (≈ 0.444 µM) | 0.73 (≈ 0.79 µM) | 1.04 (≈ 1.13 µM) | 0.63 (≈ 0.682 µM) | 0.12 (≈ 0.13 µM) |  | 0.52 (≈ 0.563 µM) | 2.4 (≈ 2.6 µM) | 0.17 (≈ 0.184 µM) | 1.67 (≈ 1.81 µM) |  |  |  | 7 (≈ 7.58 µM) | 0.83 (≈ 0.898 µM) | 0.63 (≈ 0.682 µM) |
| CCOC(/C=C/c1ccccc1)=C1\C(=O)C=C(C)C1=O | 5.02 (≈ 18.7 µM) | 5.02 (≈ 18.7 µM) | > 20 | 20 (≈ 74.5 µM) | 20 (≈ 74.5 µM) | 2.49 (≈ 9.28 µM) | 17 (≈ 63.4 µM) | 12 (≈ 44.7 µM) | 4 (≈ 14.9 µM) | 4.51 (≈ 16.8 µM) | 20 (≈ 74.5 µM) | 20 (≈ 74.5 µM) | > 20 | > 20 | 4.8 (≈ 17.9 µM) | 20 (≈ 74.5 µM) | 13 (≈ 48.5 µM) |
| COC(/C=C/c1cccs1)=C1\C(=O)C=C(C)C1=O | 1.21 (≈ 4.65 µM) | 2.49 (≈ 9.57 µM) | 9.81 (≈ 37.7 µM) | 3.33 (≈ 12.8 µM) | 3.33 (≈ 12.8 µM) | 0.74 (≈ 2.84 µM) | 2.5 (≈ 9.6 µM) | 2.5 (≈ 9.6 µM) | 2.8 (≈ 10.8 µM) | 1.39 (≈ 5.34 µM) | 12 (≈ 46.1 µM) | 12 (≈ 46.1 µM) | > 20 | 20 (≈ 76.8 µM) | 3 (≈ 11.5 µM) | 4.17 (≈ 16 µM) | 4.17 (≈ 16 µM) |
| COC(/C=C/c1ccco1)=C1\C(=O)C=C(C)C1=O | 1.4 (≈ 5.73 µM) | 3.4 (≈ 13.9 µM) | 8.98 (≈ 36.8 µM) | 4.17 (≈ 17.1 µM) | 4.17 (≈ 17.1 µM) | 0.93 (≈ 3.81 µM) | 2.5 (≈ 10.2 µM) | 2.5 (≈ 10.2 µM) | 3.3 (≈ 13.5 µM) | 2.4 (≈ 9.83 µM) | 13 (≈ 53.2 µM) | 10 (≈ 40.9 µM) | 20 (≈ 81.9 µM) | 20 (≈ 81.9 µM) | 3.3 (≈ 13.5 µM) | 6.67 (≈ 27.3 µM) | 4.17 (≈ 17.1 µM) |
| CO/C(C)=C1\C(=O)C=C(C)C1=O | > 20 | > 20 | > 20 |  |  |  |  |  |  |  |  |  |  |  |  |  |  |
| COC(/C=C/c1ccc(Cl)cc1)=C1\C(=O)C=C(C)C1=O | 1.39 (≈ 4.81 µM) | 2.23 (≈ 7.72 µM) | 20 (≈ 69.3 µM) | 4.17 (≈ 14.4 µM) | 4.17 (≈ 14.4 µM) | 0.64 (≈ 2.22 µM) | 2.92 (≈ 10.1 µM) | 2.08 (≈ 7.2 µM) | 3.1 (≈ 10.7 µM) | 0.86 (≈ 2.98 µM) | 12 (≈ 41.6 µM) | 12 (≈ 41.6 µM) | > 20 | > 20 | 5.5 (≈ 19 µM) | 2.92 (≈ 10.1 µM) | 2.92 (≈ 10.1 µM) |
| CC1=CC(=O)/C(=C(O)/C=C/c2ccco2)C1=O | > 20 | > 20 | > 20 |  |  |  |  |  |  |  |  |  |  |  |  |  |  |
| CC1=C(C)C(=O)C(=C(/C=C/c2ccccc2)OC(=O)/C=C/c2ccccc2)C1=O | > 20 | > 20 | > 20 |  |  |  |  |  |  |  |  |  |  |  |  |  |  |
| COc1cccc2c1C(=O)c1c(O)c3c(c(O)c1C2=O)C[C@@](O)(C(=O)CO)C[C@@H]3O[C@H]1C[C@H](N)[C@H](O)[C@H](C)O1 [DOXORUBICIN] |  |  |  |  |  |  |  |  | 0.65 (≈ 1.2 µM) |  |  |  |  |  | 7.5 (≈ 13.8 µM) |  |  |
| CC(=O)OC(/C=C/c1ccccc1)=C1\C(=O)C=C(C)C1=O | 8.56 (≈ 30.3 µM) | 20 (≈ 70.8 µM) | > 20 | > 20 | > 20 | 3.79 (≈ 13.4 µM) | > 20 | > 20 | 4.9 (≈ 17.4 µM) | 5.84 (≈ 20.7 µM) | > 20 | > 20 | > 20 | > 20 | 5.5 (≈ 19.5 µM) |  |  |
| COC(/C=C/c1ccc(OC)cc1)=C1\C(=O)C=C(C)C1=O | 3.03 (≈ 10.7 µM) | 3.41 (≈ 12 µM) | > 20 | 10 (≈ 35.2 µM) | 10 (≈ 35.2 µM) | 1.56 (≈ 5.49 µM) | 6.67 (≈ 23.5 µM) | 5 (≈ 17.6 µM) | 3.9 (≈ 13.7 µM) | 4.29 (≈ 15.1 µM) | 17 (≈ 59.8 µM) | 15 (≈ 52.8 µM) | > 20 | > 20 | 5 (≈ 17.6 µM) | 13 (≈ 45.7 µM) | 10 (≈ 35.2 µM) |
